{
  "source": "ChEMBL document CHEMBL4261513",
  "about": "“Dichloro-naphthoquinone as a non-classical inhibitor of the mycobacterial carbonic anhydrase Rv3588c” (Medchemcomm, 2017)",
  "key": {"[1]": {"molecular_target": "T1, Beta-carbonic anhydrase 1 (Mycobacterium tuberculosis) (UniProt P9WPJ7)", "T1 sequence (whole entry)": "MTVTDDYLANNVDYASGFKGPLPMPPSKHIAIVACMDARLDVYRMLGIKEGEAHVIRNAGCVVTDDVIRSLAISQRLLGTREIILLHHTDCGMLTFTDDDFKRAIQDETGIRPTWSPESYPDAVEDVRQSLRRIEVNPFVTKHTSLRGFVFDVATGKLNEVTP", "experiment": "Binding affinity to recombinant Mycobacterium tuberculosis Rv1284 expressed in Escherichia coli BL21-Al cells assessed as change in melting temperature by SYPRO Orange dye based differential scanning fluorimetric method"}, "[2]": {"molecular_target": "T2, Carbonic anhydrase 2 (Mycobacterium tuberculosis) (UniProt P9WPJ9)", "T2 sequence (whole entry)": "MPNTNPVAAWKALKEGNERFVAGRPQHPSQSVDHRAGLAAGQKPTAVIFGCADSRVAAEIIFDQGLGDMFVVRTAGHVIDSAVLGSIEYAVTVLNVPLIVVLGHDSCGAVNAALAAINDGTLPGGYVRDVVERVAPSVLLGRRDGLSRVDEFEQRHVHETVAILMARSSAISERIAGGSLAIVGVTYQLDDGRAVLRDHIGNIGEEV", "experiment": "Inhibition of recombinant Mycobacterium tuberculosis N-terminal Hi-tagged Rv3588c expressed in Escherichia coli BL21-Al cells assessed as enzyme residual activity at 25 uM measured for 10 secs by m-cresol purple staining based stopped-flow CO2 hydration assay relative to control", "outline": "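Rv3588c with an N-terminal His tag, purified by QA52 anion exchange and then Ni-NTA at pH 8.0, and dialysed into 100 mM NaCl, 20 mM HEPES pH 7.5. Stopped-flow CO2 hydration followed by m-cresol purple absorbance. Sample buffer was 100 mM Na2SO4, 25 mM TAPS pH 8.5, 5 μM protein plus compound, mixed 1:1 with CO2-saturated water. Initial rates over the first 10 s, at least five traces each.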"}, "[3]": {"molecular_target": "T1, Beta-carbonic anhydrase 1 (Mycobacterium tuberculosis)", "experiment": "Inhibition of recombinant Mycobacterium tuberculosis Rv1284 expressed in Escherichia coli BL21-Al cells assessed as enzyme residual activity at 25 uM measured for 10 secs by m-cresol purple staining based stopped-flow CO2 hydration assay relative to control", "outline": "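Untagged Rv1284, purified by QA52 anion exchange at pH 8.0 and SP-Sepharose cation exchange at pH 4.5, and dialysed into 100 mM NaCl, 20 mM HEPES pH 7.5. Stopped-flow CO2 hydration with m-cresol purple read-out. Sample buffer was 100 mM Na2SO4, 25 mM TAPS pH 8.5, 5 μM enzyme plus compound, mixed 1:1 with CO2-saturated water. Initial rates from the first 10 s, at least five traces.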"}, "[4]": {"molecular_target": "Carbonic anhydrase 2 (Homo sapiens) (UniProt P00918)", "experiment": "Inhibition of recombinant human carbonic anhydrase 2 expressed in Escherichia coli BL21 (DE3) assessed as enzyme residual activity at 25 uM measured for 10 secs by m-cresol purple staining based stopped-flow CO2 hydration assay relative to control", "outline": "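Codon-optimised synthetic human CA II gene expressed in bacteria. Activity measured by stopped-flow CO2 hydration, monitoring m-cresol purple absorbance. Sample buffer was 100 mM Na2SO4, 25 mM TAPS pH 8.5, 5 μM protein with compound, mixed 1:1 with CO2-saturated water. Initial rates over the first 10 s, from at least five traces per compound.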"}, "[5]": {"molecular_target": "T2, Carbonic anhydrase 2 (Mycobacterium tuberculosis)", "experiment": "(§1) Inhibition of recombinant Mycobacterium tuberculosis N-terminal Hi-tagged Rv3588c expressed in Escherichia coli BL21-Al cells measured for 10 secs by m-cresol purple staining based stopped-flow CO2 hydration assay", "outline": "(§2)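 His-tagged Rv3588c in stopped-flow CO2 hydration with m-cresol purple read-out, in 100 mM Na2SO4, 25 mM TAPS pH 8.5 against CO2-saturated water. Five compound concentrations, starting from […]. Initial rates taken over the first 10 s. Dose-response data fitted to a curve.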"}, "Carbonic anhydrase 2": {"molecular_target": "T3, Carbonic anhydrase 2 (Mycobacterium tuberculosis, UniProt P9WPJ9)", "T3 sequence (P9WPJ9 whole entry)": "T2 sequence (whole entry)", "experiment": "as §1", "outline": "as §2"}},
  "data": [
    {"smiles": "O=C1C(Cl)=C(NCc2ccccc2)C(=O)c2ccccc21", "values": [
      {"measurement": "deltaTm", "setting": "[1]", "value": -2.5, "unit": "K"},
      {"measurement": "Activity", "setting": "[2]", "value": 99.1, "unit": "%"},
      {"measurement": "Activity", "setting": "[3]", "value": 96.5, "unit": "%"}
    ]},
    {"smiles": "CCN(CC)CCCNC1=C(Cl)C(=O)c2ccccc2C1=O", "values": [
      {"measurement": "deltaTm", "setting": "[1]", "value": -0.6, "unit": "K"},
      {"measurement": "Activity", "setting": "[2]", "value": 93.8, "unit": "%"},
      {"measurement": "Activity", "setting": "[3]", "value": 68.5, "unit": "%"}
    ]},
    {"smiles": "O=C1C=C(Br)C(=O)c2ccccc21", "values": [
      {"measurement": "deltaTm", "setting": "[1]", "value": -10.1, "unit": "K"},
      {"measurement": "Activity", "setting": "[4]", "value": 109, "unit": "%"},
      {"measurement": "Activity", "setting": "[2]", "value": 68.1, "unit": "%"},
      {"measurement": "Activity", "setting": "[3]", "value": 72.2, "unit": "%"}
    ]},
    {"smiles": "O=C1C(O)=C([C@H]2CC[C@H](c3ccc(Cl)cc3)CC2)C(=O)c2ccccc21", "values": [
      {"measurement": "deltaTm", "setting": "[1]", "value": -0.5, "unit": "K"},
      {"measurement": "Activity", "setting": "[2]", "value": 80.7, "unit": "%"},
      {"measurement": "Activity", "setting": "[3]", "value": 83.1, "unit": "%"}
    ]},
    {"smiles": "O=C1C(Cl)=C(Cl)C(=O)c2ccccc21", "note": "[Dichlon]", "values": [
      {"measurement": "deltaTm", "setting": "[1]", "value": -10.2, "unit": "K"},
      {"measurement": "Activity", "setting": "[4]", "value": 96.8, "unit": "%"},
      {"measurement": "Imax", "setting": "[5]", "value": 84, "unit": "%"},
      {"measurement": "IC50", "setting": "Carbonic anhydrase 2", "value": 1200, "unit": "nM"},
      {"measurement": "Activity", "setting": "[2]", "value": 16.1, "unit": "%"},
      {"measurement": "Activity", "setting": "[3]", "value": 81.5, "unit": "%"}
    ]},
    {"smiles": "COC1=CC(=O)c2ccccc2C1=O", "note": "[2-Methoxy-1,4-naphthoquinone]", "values": [
      {"measurement": "deltaTm", "setting": "[1]", "value": -0.5, "unit": "K"},
      {"measurement": "Activity", "setting": "[4]", "value": 104, "unit": "%"},
      {"measurement": "Imax", "setting": "[5]", "value": 40, "unit": "%"},
      {"measurement": "IC50", "setting": "Carbonic anhydrase 2", "value": 2300, "unit": "nM"},
      {"measurement": "Activity", "setting": "[2]", "value": 84.5, "unit": "%"},
      {"measurement": "Activity", "setting": "[3]", "value": 62.3, "unit": "%"}
    ]},
    {"smiles": "CC(C)CCNC1=C(Cl)C(=O)c2ccccc2C1=O", "values": [
      {"measurement": "deltaTm", "setting": "[1]", "value": -1.5, "unit": "K"},
      {"measurement": "Activity", "setting": "[2]", "value": 103, "unit": "%"},
      {"measurement": "Activity", "setting": "[3]", "value": 103, "unit": "%"}
    ]},
    {"smiles": "COCCNC1=C(Cl)C(=O)c2ccccc2C1=O", "values": [
      {"measurement": "deltaTm", "setting": "[1]", "value": -1.5, "unit": "K"},
      {"measurement": "Activity", "setting": "[2]", "value": 98.8, "unit": "%"},
      {"measurement": "Activity", "setting": "[3]", "value": 67.2, "unit": "%"}
    ]},
    {"smiles": "O=C1C2=C(C(=O)c3ccccc31)S(=O)(=O)CCN2", "values": [
      {"measurement": "deltaTm", "setting": "[1]", "value": -0.4, "unit": "K"},
      {"measurement": "Activity", "setting": "[2]", "value": 80.6, "unit": "%"},
      {"measurement": "Activity", "setting": "[3]", "value": 79.5, "unit": "%"}
    ]},
    {"smiles": "CN(C)CCCNC1=C(Cl)C(=O)c2ccccc2C1=O", "values": [
      {"measurement": "deltaTm", "setting": "[1]", "value": -0.9, "unit": "K"},
      {"measurement": "Activity", "setting": "[2]", "value": 110, "unit": "%"},
      {"measurement": "Activity", "setting": "[3]", "value": 79.4, "unit": "%"}
    ]},
    {"smiles": "Clc1cc2ccccc2cc1Cl", "values": [
      {"measurement": "deltaTm", "setting": "[1]", "value": 1.3, "unit": "K"},
      {"measurement": "Activity", "setting": "[2]", "value": 82.8, "unit": "%"},
      {"measurement": "Activity", "setting": "[3]", "value": 80.3, "unit": "%"}
    ]},
    {"smiles": "O=C1C2=C(C(=O)c3ccccc31)S(=O)(=O)C=CN2", "values": [
      {"measurement": "deltaTm", "setting": "[1]", "value": -1.1, "unit": "K"},
      {"measurement": "Activity", "setting": "[2]", "value": 78.3, "unit": "%"},
      {"measurement": "Activity", "setting": "[3]", "value": 74.6, "unit": "%"}
    ]},
    {"smiles": "COC1=CC(=O)C=C(CO)C1=O", "values": [
      {"measurement": "deltaTm", "setting": "[1]", "value": 0.1, "unit": "K"},
      {"measurement": "Activity", "setting": "[2]", "value": 104, "unit": "%"},
      {"measurement": "Activity", "setting": "[3]", "value": 101, "unit": "%"}
    ]},
    {"smiles": "O=C1C=CC(=O)c2ccccc21", "values": [
      {"measurement": "deltaTm", "setting": "[1]", "value": -8.8, "unit": "K"},
      {"measurement": "Activity", "setting": "[2]", "value": 94.8, "unit": "%"},
      {"measurement": "Activity", "setting": "[3]", "value": 76.6, "unit": "%"}
    ]},
    {"smiles": "O=C1C(Cl)=C(NCCc2ccccc2)C(=O)c2ccccc21", "values": [
      {"measurement": "deltaTm", "setting": "[1]", "value": -0.7, "unit": "K"},
      {"measurement": "Activity", "setting": "[2]", "value": 93.2, "unit": "%"},
      {"measurement": "Activity", "setting": "[3]", "value": 110, "unit": "%"}
    ]}
  ]
}
